Values after ≈ are worked out from the molar mass of the structure shown.
What was measured:
coxsackievirus B4 (CBV4) = assay: Plaque assay, antiviral activity against CBV4; assay type: cell-based; conditions: nontoxic dose of compound; average of three independent measurements
How it was run: (§1)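 Plaque reduction. Nontoxic dilutions of test compound were mixed 1:1 with virus at 1 × 105, 1 × 106 or 1 × 107, for 0.5 h at 37 °C. 10-fold dilutions went onto BGM (CBV4), FRHK4 (HAV HM 175) or Hep-2 (adenovirus 7), with 1 h adsorption at 37 °C. Overlay was 2× DMEM plus 1% agarose. Cells were formalin-fixed and crystal violet-stained, and plaques counted. Triplicate. IC50 is the half-maximal plaque-reduction concentration.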

[1] = test system: herpes simplex virus type 1 (HSV-1); assay: Plaque assay, antiviral activity against HSV-1; assay type: cell-based; conditions: nontoxic dose of compound; average of three independent measurements
[2] = test system: adenovirus type 7 (HAdV7); assay: Plaque assay, antiviral activity against adenovirus type 7; assay type: cell-based; conditions: nontoxic dose of compound; average of three independent measurements
How it was run: as §1

[3] = test system: hepatitis A virus HM 175 (HAV HM 175); assay: Plaque assay, antiviral activity against HAV HM 175; assay type: cell-based; conditions: nontoxic dose of compound; average of three independent measurements
How it was run: as §1

[4] = test system: ED-43/SG-Feo (VYG) replicon of hepatitis C virus genotype 4a (HCVcc); assay: Antiviral bioassay against ED-43/SG-Feo; assay type: cell-based; conditions: nontoxic dose of compound; average of three independent measurements
How it was run: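 Huh 7.5 cells carrying the ED-43/SG-Feo (VYG) HCV genotype 4a subgenomic replicon were treated with the nontoxic dose of test compound. Replicon RNA copies were quantified by TaqMan qRT-PCR, and the result was expressed as percent reduction.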

S. aureus (ATCC:6538) [5] = assay: Agar well diffusion, inhibition zone; assay type: cell-based, Staphylococcus aureus; conditions: Staphylococcus aureus, 24 h, read-out: diameter of the IZ, S. aureus (ATCC:6538)
How it was run: (§2)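 Agar well diffusion. Saline inoculum adjusted to McFarland 0.5 ([…]), i.e. OD 0.13 at 625 nm, and swabbed over dried agar. After 15 min drying, 6 mm wells received 100 μL of test compound at 15 mg/mL. Plates incubated at 37 °C; bacterial zones read in mm after 24 h incubation […]. Triplicate, reported as mm ± SD. Gentamicin and ampicillin served as reference drugs.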

S. mutans (ATCC:25175) [6] = assay: Agar well diffusion, inhibition zone; assay type: cell-based; conditions: Streptococcus mutans, 24 h, read-out: diameter of the IZ, S. mutans (ATCC:25175)
How it was run: as §2

C. albicans (ATCC:10231) = assay: Agar well diffusion, inhibition zone; assay type: cell-based, Candida albicans; conditions: 15 mg/mL, 100 μL per well; mm ± SD
How it was run: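 Fungal plates were poured and agar dried 15 min. 6 mm wells were cut with a sterile borer and filled with 100 μL test compound solution at 15 mg/mL. Inhibition zone diameter (mm) was read after 48 h incubation. Triplicate, reported as mm ± SD.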

E. coli (ATCC:3008) = assay: Agar well diffusion, inhibition zone; assay type: cell-based, Escherichia coli; conditions: 15 mg/mL, 100 μL per well; mm ± SD
How it was run: as §2

S. aureus (ATCC:6538) [7] = assay: MIC, twofold serial dilution in agar; assay type: cell-based; conditions: Staphylococcus aureus, read-out: MIC, S. aureus (ATCC:6538)
S. mutans (ATCC:25175) [8] = assay: MIC, twofold serial dilution in agar; assay type: cell-based; conditions: Streptococcus mutans, read-out: MIC, S. mutans (ATCC:25175)

SMILES	mean % of reduction, CBV4 (coxsackievirus B4 (CBV4)) [%]	mean % of reduction, herpes simplex virus [1] [%]	mean % of reduction, adenovirus type 7 [2] [%]	mean % of reduction, HAV HM 175 [3] [%]	mean % of reduction, HCVcc genotype 4 [4] [%]	zone of inhibition at 15000 µg/mL (S. aureus (ATCC:6538) [5]) [mm]	zone of inhibition at 15000 µg/mL (S. mutans (ATCC:25175) [6]) [mm]	diameter of the IZ, C. albicans (ATCC:10231) (C. albicans (ATCC:10231)) [mm]	further results
CCSC(SCC)=C(C#N)c1nc2ccccc2s1 [3b, 2-(Benzo[d]thiazol-2-yl)-3,3-bis(ethylthio)acrylonitrile]	20.0 ± 0.20	26.7 ± 0.20	30.0 ± 0.30	40.0 ± 0.30	20.0 ± 0.25				
CSc1c(-c2nc3ccccc3s2)c(N)n(NS(=O)(=O)c2ccccc2)c(=O)c1C#N [8a, N-(6-Amino-5-(benzo[d]thiazol-2-yl)-3-cyano-4-(methylthio)-2-oxopyridin-1(2H)-yl)benzenesulfonamide]		30.0 ± 0.25			20.0 ± 0.10	25.8 ± 0.5	19.8 ± 1		
CCSc1c(-c2nc3ccccc3s2)c(N)n(NS(=O)(=O)c2ccccc2)c(=O)c1C#N [8c, N-(6-Amino-5-(benzo[d]thiazol-2-yl)-3-cyano-4-(ethylthio)-2-oxopyridin-1(2H)-yl)benzenesulfonamide]	13.3 ± 0.10	10.0 ± 0.15	10.0 ± 0.15	10.0 ± 0.15	16.7 ± 0.15	24.5 ± 0.7	21.3 ± 1.1		
CCSc1c(-c2nc3ccccc3s2)c(N)n(NS(=O)(=O)c2ccc(C)cc2)c(=O)c1C#N [8d, N-(6-Amino-5-(benzo[d]thiazol-2-yl)-3-cyano-4-(ethylthio)-2-oxopyridin-1(2H)-yl)-4-methylbenzenesulfonamide]						29.9 ± 0.6	12.5 ± 1		
Cc1ccc(S(=O)(=O)Nn2c(N)c(-c3nc4ccccc4s3)c3[nH]nc(N)c3c2=O)cc1 [9b, N-(3,6-Diamino-7-(benzo[d]thiazol-2-yl)-4-oxo-1H-pyrazolo[4,3-c]pyridin-5(4H)-yl)-4-methylbenzenesulfonamide]								24.3 ± 0.5	diameter of the IZ, E. coli (ATCC:3008) (E. coli (ATCC:3008)): 15.0 ± 0.5 mm
CSc1c(-c2nc3ccccc3[nH]2)c(N)n(NS(=O)(=O)c2ccccc2)c(=O)c1C#N [13a, N-(6-Amino-5-(1H-benzo[d]imidazol-2-yl)-3-cyano-4-(methylthio)-2-oxopyridin-1(2H)-yl)benzenesulfonamide]	20.0 ± 0.10	20.0 ± 0.30	10.0 ± 0.10	13.3 ± 0.10	20.0 ± 0.15	30 ± 1		22.0 ± 0.5	
CSc1c(-c2nc3ccccc3[nH]2)c(N)n(NS(=O)(=O)c2ccc(C)cc2)c(=O)c1C#N [13b, N-(6-Amino-5-(1H-benzo[d]imidazol-2-yl)-3-cyano-4-(methylthio)-2-oxopyridin-1(2H)-yl)-4-methylbenzenesulfonamide]						28.9 ± 0.7		21.0 ± 0.1	
N#Cc1cc(C#N)c(=O)n(NS(=O)(=O)c2ccccc2)c1N [15a, N-(6-Amino-3,5-dicyano-2-oxopyridin-1(2H)-yl)benzenesulfonamide]								19.6 ± 2.0	
CC1(C)S[C@@H]2[C@H](NC(=O)[C@H](N)c3ccccc3)C(=O)N2[C@H]1C(=O)O [ampicillin, reference compound]						32 ± 0.5	22 ± 0.5		MIC (S. aureus (ATCC:6538) [7]): 62.5 µg/mL (≈ 179 µM); MIC (S. mutans (ATCC:25175) [8]): 62.5 µg/mL (≈ 179 µM)
